{
  "source": "ChEMBL document CHEMBL1154686",
  "about": "“Pyrazoline bearing benzimidazoles: search for anticancer agent” (2010)",
  "format_in_all_cases": "functional",
  "key": {"SF-295": {"system": "SF-295", "experiment": "Growth inhibition of human SF295 cells after 48 hrs by SRB assay", "settings": "SF-295, 48 h", "in_short": "(§1)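 NCI-60 panel protocol with adherent lines. Cells were seeded at 5,000–40,000 cells/well, depending on doubling time, and pre-incubated 24 h at 37 °C, 5% CO₂. Time-zero plates were TCA-fixed at drug addition. Drugs were dissolved in DMSO and exposed for 48 h. Cells were fixed with cold TCA (final 10%) for 60 min at 4 °C, stained with 0.4% SRB in 1% acetic acid for 10 min, solubilized with 10 mM trizma base, and read at A515.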"}, "SK-OV-3": {"system": "SK-OV-3", "experiment": "Growth inhibition of human SKOV3 cells after 48 hrs by SRB assay", "settings": "SK-OV-3, 48 h", "in_short": "as §1"}, "MDA-MB-468": {"system": "MDA-MB-468", "experiment": "Growth inhibition of human MDA-MB-468 cells after 48 hrs by SRB assay", "settings": "MDA-MB-468, 48 h", "in_short": "as §1"}, "NCI-H226": {"system": "NCI-H226", "experiment": "Growth inhibition of human NCI-H226 cells after 48 hrs by SRB assay", "settings": "NCI-H226, 48 h", "in_short": "as §1"}, "NCI/ADR-RES": {"system": "NCI/ADR-RES", "experiment": "Growth inhibition of human NCI/ADR-RES cells after 48 hrs by SRB assay", "in_short": "as §1"}, "HOP-62": {"system": "HOP-62", "experiment": "Growth inhibition of human HOP62 cells after 48 hrs by SRB assay", "settings": "HOP-62, 48 h", "in_short": "as §1"}, "HOP-92": {"system": "HOP-92", "experiment": "Growth inhibition of human HOP92 cells after 48 hrs by SRB assay", "settings": "HOP-92, 48 h", "in_short": "as §1"}, "[1]": {"settings": "read-out: LC50 (the source's name)"}},
  "data": [
    {"molecule": "COc1ccc(C2CC(c3nc4ccccc4[nH]3)=NN2c2ccccc2)cc1OC", "note": "(stereo unspecified)", "values": [
      {"measurement": "GI50", "setting": "SF-295", "value": 5.98, "unit": "µM"},
      {"measurement": "TGI", "setting": "SF-295", "value": 51.4, "unit": "µM"},
      {"measurement": "CC50", "setting": "SF-295; [1]", "value": "> 100", "unit": "µM"},
      {"measurement": "GI50", "setting": "SK-OV-3", "value": 33.1, "unit": "µM"},
      {"measurement": "TGI", "setting": "SK-OV-3", "value": "> 100", "unit": "µM"},
      {"measurement": "CC50", "setting": "SK-OV-3; [1]", "value": "> 100", "unit": "µM"},
      {"measurement": "GI50", "setting": "MDA-MB-468", "value": 5.25, "unit": "µM"},
      {"measurement": "TGI", "setting": "MDA-MB-468", "value": 21.2, "unit": "µM"},
      {"measurement": "CC50", "setting": "MDA-MB-468; [1]", "value": 64.9, "unit": "µM"},
      {"measurement": "GI50", "setting": "NCI-H226", "value": 15.3, "unit": "µM"},
      {"measurement": "TGI", "setting": "NCI-H226", "value": "> 100", "unit": "µM"},
      {"measurement": "CC50", "setting": "NCI-H226; [1]", "value": "> 100", "unit": "µM"},
      {"measurement": "GI50", "setting": "NCI/ADR-RES", "value": 19, "unit": "µM"},
      {"measurement": "TGI", "setting": "NCI/ADR-RES", "value": 94.5, "unit": "µM"},
      {"measurement": "CC50", "setting": "NCI/ADR-RES; [1]", "value": "> 100", "unit": "µM"},
      {"measurement": "GI50", "setting": "HOP-62", "value": 19.9, "unit": "µM"},
      {"measurement": "TGI", "setting": "HOP-62", "value": "> 100", "unit": "µM"},
      {"measurement": "CC50", "setting": "HOP-62; [1]", "value": "> 100", "unit": "µM"},
      {"measurement": "GI50", "setting": "HOP-92", "value": 3.89, "unit": "µM"},
      {"measurement": "TGI", "setting": "HOP-92", "value": "> 100", "unit": "µM"},
      {"measurement": "CC50", "setting": "HOP-92; [1]", "value": "> 100", "unit": "µM"}
    ]}
  ]
}
